# In ChEMBL document CHEMBL1155178, “Reactivity of isothiazolones and isothiazolone-1-oxides in the inhibition of the PCAF histone acetyltransferase” (Eur J Med Chem, 2009):
# Columns and labels:
# [1] = Octanol-water partition coefficient, log P by HPLC analysis; format: physicochemical
# In short: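 log P determined from the analyte's peak area in each of the two layers.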
# [2] = test system: HepG2; test: Growth inhibition of human HepG2 cells after 48 hrs by crystal violet assay; format: functional, cell-based; conditions: HepG2, 48 h
# In short: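 HEP G2 liver cancer cells grown in DMEM with 10% heat-inactivated FBS, penicillin and streptomycin at 37 °C, 5% CO2. Seeded at 5000 cells/well, grown 24 h, then exposed to inhibitors for 48 h. Fixed and stained with 1% crystal violet in 70% ethanol for 30 min, water-washed, solubilized in 1% SDS, read at 550 nm. Cell-free blank subtracted; untreated growth set to 100%. Each concentration tested 8-fold.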
# [3] = target: Histone acetyltransferase KAT2B (Homo sapiens, UniProt Q92831); test: Inhibition of human recombinant histone acetyltransferase PCAF assessed as CoA-SH activity preincubated for 15 mins by CPM fluorescent assay
# Chain of Histone acetyltransferase KAT2B (Q92831 whole entry): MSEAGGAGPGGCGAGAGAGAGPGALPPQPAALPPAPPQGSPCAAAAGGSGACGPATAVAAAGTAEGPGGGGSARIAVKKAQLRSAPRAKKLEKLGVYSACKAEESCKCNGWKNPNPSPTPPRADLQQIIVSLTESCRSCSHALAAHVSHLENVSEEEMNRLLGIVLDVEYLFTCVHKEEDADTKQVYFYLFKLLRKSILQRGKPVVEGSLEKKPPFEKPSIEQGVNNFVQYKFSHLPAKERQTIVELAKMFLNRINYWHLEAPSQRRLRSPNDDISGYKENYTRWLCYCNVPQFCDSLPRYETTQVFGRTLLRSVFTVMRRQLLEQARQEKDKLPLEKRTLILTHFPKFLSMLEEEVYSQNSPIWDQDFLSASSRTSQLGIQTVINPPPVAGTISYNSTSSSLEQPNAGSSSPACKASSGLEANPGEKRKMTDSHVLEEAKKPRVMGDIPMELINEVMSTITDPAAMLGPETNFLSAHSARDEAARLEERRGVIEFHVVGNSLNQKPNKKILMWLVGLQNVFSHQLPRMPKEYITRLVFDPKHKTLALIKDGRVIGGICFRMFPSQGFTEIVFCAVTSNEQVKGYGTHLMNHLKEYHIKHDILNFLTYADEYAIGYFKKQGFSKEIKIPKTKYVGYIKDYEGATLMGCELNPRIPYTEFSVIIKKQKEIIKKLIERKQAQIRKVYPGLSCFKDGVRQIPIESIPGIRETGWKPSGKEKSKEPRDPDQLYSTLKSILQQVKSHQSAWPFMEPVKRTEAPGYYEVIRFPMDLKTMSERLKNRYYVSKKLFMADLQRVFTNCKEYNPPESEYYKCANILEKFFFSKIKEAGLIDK
Structure (SMILES),logP [1],IC50 [2],IC50 [3]
CCn1sc(Cl)cc1=O,,12 µM,
CCn1sc(Cl)c(Cl)c1=O,,12 µM,2.4 µM
CCCCCCCCCCCCSc1cc(=O)n(C(C)(C)C)[s+]1[O-] (stereo unspecified),,> 50 µM,> 10 µM
COC(=O)CCn1c(=O)c(C)c(Cl)[s+]1[O-] (stereo unspecified),,> 100 µM,> 10 µM
CCn1c(=O)cc(Cl)[s+]1[O-] (stereo unspecified),,> 100 µM,> 10 µM
COC(=O)CCn1sc(Cl)c(Cl)c1=O,,16 µM,2.6 µM
CC(C)(C)n1c(=O)cc(Cl)[s+]1[O-] (stereo unspecified),,27 µM,> 10 µM
CCn1c(=O)c(Cl)c(Cl)[s+]1[O-] (stereo unspecified),,> 100 µM,> 10 µM

# Further lines, results first:
logP [1],IC50 [2],IC50 [3],Structure (SMILES)
0.69,24 µM,,COC(=O)CCn1sc(Cl)cc1=O
0.08,> 100 µM,,COC(=O)CCn1c(=O)cc(Cl)[s+]1[O-] (stereo unspecified)
,9.1 µM,> 10 µM,CCn1sc(Cl)c(C)c1=O
,8.6 µM,> 10 µM,COC(=O)CCn1sc(Cl)c(C)c1=O
,> 100 µM,> 10 µM,COC(=O)CCn1c(=O)c(Cl)c(Cl)[s+]1[O-] (stereo unspecified)
,> 100 µM,> 10 µM,CCCCCCCCCCCCSc1cc(=O)n(CCC(=O)OC)[s+]1[O-] (stereo unspecified)
,> 100 µM,> 10 µM,CCn1c(=O)c(C)c(Cl)[s+]1[O-] (stereo unspecified)
,> 100 µM,> 10 µM,CCCCCCCCCCCCSc1c(Cl)c(=O)n(CCC(=O)OC)[s+]1[O-] (stereo unspecified)
